Assay results taken from ChEMBL document CHEMBL1156947, “Halogenated analogs of 1'-acetoxychavicol acetate, Rev-export inhibitor from Alpinia galanga, designed from mechanism of action” (Bioorg Med Chem Lett, 2010).
≈ marks a conversion by molar mass, not a printed value.

Legend:
[1] = tested on: Human immunodeficiency virus 1; assay: Inhibition of HIV1 Rev nuclear export in Saccharomyces pombe expressing GST-NLS-GFP-RevNES fused protein assessed as cellular distribution after 3 hrs by fluorescence microscopy
How it was run: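 Fission yeast colony grown 24 h at 37 °C in thiamine-free MM medium to induce the GST-NLS-GFP-RevNES fusion. Cells then exposed to samples in medium with 1% DMSO for 3 h at 37 °C. Fusion-protein distribution checked by fluorescence microscopy to give MIC values.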

[2] = Inhibition of HIV1 HA-tagged Rev nuclear export expressed in human HeLa cells assessed as cellular localization after 12 hrs by FITC-labelled indirect fluorescence microscopy; assay type: cell-based; details: Human immunodeficiency virus 1, HeLa
How it was run: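 HeLa cells (1.0 × 10^5) grown on coverslips in DMEM with 10% FBS, 37 °C, 5% CO2, 24 h. Co-transfected 16 h with plasmids for HA-tagged Rev and Gag (pCRRE/ΔRev). Samples added in medium with 1% DMSO, 12 h at 37 °C. Cells fixed in 4% formaldehyde, methanol-treated, blocked with 10% FBS, then anti-HA and FITC anti-mouse IgG. Rev localization scored by fluorescence microscopy and image analysis.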

[3] = Stability assessed as compound remaining up to 180 mins in presence of in fetal bovine serum; assay type: ADME; details: cattle, 3 h
How it was run: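 Sample (0.2 mM ethanol stock) added to RPMI1640 containing 10% FBS, held at 37 °C for 0, 30, 60 or 180 min. Mixture extracted with EtOAc, residue taken up in acetonitrile. Remaining compound measured by reversed-phase HPLC (C18, acetonitrile–water gradient, UV 220 nm), in triplicate.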

Compound | MIC [1] | IC50 [2] | Stability [3]
C=C[C@H](OC(C)=O)c1ccc(OC(C)=O)c(F)c1 | 1.7 µM (≈ 0.429 µg/mL) | 0.48 µM | –
C=C[C@H](OC(C)=O)c1ccc(OC(C)=O)c(Br)c1 | 1.7 µM (≈ 0.532 µg/mL) | 0.49 µM | –
C=C[C@H](OC(=O)OC(C)(C)C)c1ccc(OC(=O)OC(C)(C)C)cc1 | > 50 µM | – | Stable
C=C[C@H](OC(=O)NC)c1ccc(OC(=O)NC)cc1 | > 50 µM | – | Stable
C=C[C@H](OC(=O)OC(C)C)c1ccc(OC(=O)OC(C)C)cc1 | > 50 µM | – | Stable
C=C[C@H](OC(C)=O)c1ccc(OC(C)=O)c(Cl)c1 | 2.2 µM (≈ 0.591 µg/mL) | 0.62 µM | –
C=C[C@H](OC(C)=O)c1ccc(OC(C)=O)cc1 [1'-ACETOXYCHAVICOL ACETATE] | 4.3 µM | 0.98 µM | –
C=C[C@H](OC(C)=O)c1ccc(OC(C)=O)c(F)c1F | 1.4 µM (≈ 0.378 µg/mL) | 0.13 µM | –

More lines, now with the values ahead:

MIC [1] | IC50 [2] | Stability [3] | Compound
26 µM (≈ 7.24 µg/mL) | – | – | C=C[C@H](OC(=O)OCCC)c1ccc(OC(C)=O)cc1
> 50 µM | – | Stable | C=C[C@H](OC(=O)NC(C)(C)C)c1ccc(OC(=O)NC(C)(C)C)cc1
> 50 µM | – | Stable | C=C[C@H](OC(=O)NCCC)c1ccc(OC(=O)NCCC)cc1
> 50 µM | – | – | C=C[C@H](OC(=O)OC(C)C)c1ccc(OC(C)=O)cc1
> 50 µM | – | Stable | C=C[C@H](OC(=O)NC(C)C)c1ccc(OC(=O)NC(C)C)cc1
19 µM (≈ 4.98 µg/mL) | – | – | C=C[C@H](OC(=O)CCC)c1ccc(OC(C)=O)cc1
25 µM (≈ 6.66 µg/mL) | – | Stable | C=C[C@H](OC(=O)OC)c1ccc(OC(=O)OC)cc1
25 µM (≈ 7.36 µg/mL) | – | Stable | C=C[C@H](OC(=O)OCC)c1ccc(OC(=O)OCC)cc1
19 µM (≈ 4.98 µg/mL) | – | – | C=C[C@H](OC(=O)C(C)C)c1ccc(OC(C)=O)cc1
> 50 µM | – | Stable | C=C[C@H](OC(=O)NCC)c1ccc(OC(=O)NCC)cc1
10 µM (≈ 3.22 µg/mL) | – | Stable | C=C[C@H](OC(=O)OCCC)c1ccc(OC(=O)OCCC)cc1
